The source of these data is PubChem BioAssay AID638 (SRMLSC, 2007).

Molecules are shown by their SMILES.

In the experiment the test system is E. coli BW25113 wild type growth inhibition, OD615. Nature of the experiment: wild-type E. coli BW25113 antibacterial activity – OD615, dose response (AID 638). An outline of the steps:
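Assay system: E. coli BW25113 wild type; buffer or medium: Kanamycin-supplemented LB broth; signal: optical density (absorbance) at 615 nm; controls: chloramphenicol 30 µM control; doses: compound concentration series; times: bacterial exposure to compound 20 h at 37 °C; evaluation: IC50 from 4-parameter logistic, bounds fixed 0–100%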
As to `COc1cccc(C(=O)Nc2nnc(-c3cccs3)o2)c1`, the IC50 – broadly, the point on the concentration scale where inhibition reaches its midpoint – is 79.6 µM.
As for `NC1C2CN(c3nc4c(cc3F)c(=O)c(C(=O)O)cn4-c3ccc(F)cc3F)CC12` (centres undefined), the IC50 is less than 0.195 µM.
The same measure for `O=S1(=O)Nc2c(ccc3cccnc23)-c2ccccc21`: 26.8 µM; for `CCn1cc(C(=O)O)c(=O)c2cc(F)c(N3CCN(C(=O)Nc4ccccc4)CC3)cc21`: 2.28 µM; for `O=C(Nc1cccc(Cl)c1)Nc1nccs1`: 96.1 µM.
The figure for `O=c1ccsn1Cc1ccccc1` is 23.6 µM; for `CCC(=O)N1CCN(c2cc3c(cc2F)c(=O)c(C(=O)O)cn3CC)CC1` it is 3.16 µM; for `CC(=O)OCC1=C(C(=O)O)N2C(=O)[C@@H](NC(=O)Cc3cccs3)[C@H]2SC1` it is 10.6 µM.
The same measure for `C=CCNc1ncnc2c1[nH]c1ccc(C)cc12`: 35.4 µM.
With `Cc1ccsc1C(=O)Nc1nnc(-c2ccco2)o1`, the half-inhibitory concentration (IC50) is 60.3 µM.
The figure for `CCn1cc(C(=O)NCc2ccc3c(c2)OCO3)c(=O)c2cc(F)c(N3CCN(C)CC3)cc21` is 28.2 µM; for `CO[C@@]1(NC(=O)Cc2cccs2)C(=O)N2C(C(=O)O)=C(COC(N)=O)CS[C@@H]21` it is 7.91 µM; for `COc1c(N2CCNC(C)C2)c(F)cc2c(=O)c(C(=O)O)cn(C3CC3)c12` (centres undefined) it is less than 0.195 µM.
With `Oc1c(CN2CCCCC2)cc(Br)c2cccnc12`, the IC50 was 61.3 µM.
`N#Cc1ccc(NC(=O)Nc2ccc(Cl)cc2)cc1`: the 50% inhibitory concentration (IC50) was 49.2 µM.
With `c1ccc(-c2cccc(-c3ccccn3)n2)nc1`, the IC50 is 66.8 µM.
Regarding `CN(C)[C@@H]1C(=O)C(C(N)=O)=C(O)[C@@]2(O)C(=O)C3=C(O)c4c(O)ccc(Cl)c4[C@@H](O)[C@H]3C[C@@H]12`, the concentration for half-maximal inhibition (IC50) was 0.609 µM.
Take `CN1CCN(c2c(F)cc3c(=O)c(C(=O)O)cn4c3c2SCC4)CC1`: the IC50 is 1.1 µM.
The figure for `CCSc1nnc(NC(=O)c2ccccn2)s1` is 92.8 µM; for `O=C(Nc1nnc(-c2ccccc2)o1)c1ccc(Cl)cc1` it is 102 µM; for `CC(=O)c1c(C)n([O-])c2ccccc2[n+]1=O` it is 19.5 µM.
As for `COc1cc(Cc2cnc(N)nc2N)cc(OC)c1OC`, the IC50 was 0.688 µM.
`CCCCOc1ccc(NC2=NC3(CCCCC3)N=C(N)N2)cc1`: the half-inhibitory concentration (IC50) is 89 µM.
For `CCn1cc(C(=O)Nc2nncs2)c(=O)c2cc(F)c(N3CCN(C(=O)c4ccco4)CC3)cc21`, the IC50 was 75.6 µM.
